From ChEMBL document CHEMBL1128727, “Characterization of a class of peptide boronates with neutral P1 side chains as highly selective inhibitors of thrombin” (J Med Chem, 1995)
pKi: −log10 of the molar value.

What was measured:
[1] = target: T1, Prothrombin (Homo sapiens, UniProt P00734); test: Binding affinity against gamma thrombin
Method in brief: (§1)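 Human α-thrombin or human γ-thrombin was assayed with S-2238 (H-D-Phe-Pip-Arg-pNA), with velocity measured over 2 min at 25 °C. A 2 h preincubation screened for slow binding. For competitive inhibitors, Ki came from Lineweaver–Burk plots at five substrate concentrations over 10-fold around Km; slow binders were fitted to the slow-binding rate equations. At least five points were run in duplicate.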

[2] = target: Plasma kallikrein (Homo sapiens) (UniProt P03952); test: Binding affinity against plasma kallikrein
[3] = target: T2, Serine protease 1 (Bos taurus, UniProt P00760); test: Binding affinity against Trypsin
T2 sequence (P00760 whole entry): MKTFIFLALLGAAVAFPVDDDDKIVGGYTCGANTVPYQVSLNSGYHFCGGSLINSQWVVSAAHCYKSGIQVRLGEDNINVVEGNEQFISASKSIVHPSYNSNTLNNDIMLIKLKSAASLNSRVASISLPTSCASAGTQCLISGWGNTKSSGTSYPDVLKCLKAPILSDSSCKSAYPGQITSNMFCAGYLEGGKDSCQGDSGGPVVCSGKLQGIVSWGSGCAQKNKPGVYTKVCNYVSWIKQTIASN
Method in brief: (§2)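 Enzymes: bovine pancreatic α-chymotrypsin with S-2586 (MeO-Suc-Arg-Pro-Tyr-pNA), human plasma kallikrein with S-2288, porcine pancreatic elastase with Suc-Ala-Ala-Ala-pNA, and bovine pancreatic trypsin. Initial velocity was read at 25 °C over 2 min. A 2 h preincubation was used to screen for slow binding. For competitive inhibitors, Ki came from Lineweaver–Burk plots at five substrate concentrations spanning 10-fold around Km, using at least five points in duplicate.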

[4] = target: Coagulation factor X (Homo sapiens, UniProt P00742); test: Binding affinity against Coagulation factor X
Method in brief: (§3)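 Chromogenic pNA assays used human plasma factor Xa with S-2222, human plasmin with S-2251, human kidney urokinase with S-2444, and human plasma activated protein C with S-2366. Rates were read over 2 min at 25 °C. A 2 h enzyme–inhibitor preincubation tested for slow binding. For non-slow binders, Ki came from Lineweaver–Burk plots at five substrate levels over a 10-fold range around Km, using at least five points in duplicate.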

[5] = Concentration of inhibitor required to produce a 2-fold prolongation in activated partial Thromboplastin time (APTT) in human plasma; type: functional
Method in brief: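 Pooled citrated normal human plasma, APTT reagent and inhibitor were incubated for 5 min at 37 °C. Clotting was started with CaCl2 from a 25 mM aqueous solution and timed on a coagulometer. The inhibitor concentration that doubled the APTT was determined in duplicate.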

[6] = target: Urokinase-type plasminogen activator (Homo sapiens, UniProt P00749); test: Binding affinity against Urokinase plasminogen activator; method in brief: as §3
[7] = Binding affinity against protein Ca; method in brief: as §3
[8] = target: Chymotrypsinogen A (Bos taurus, UniProt P00766); test: Binding affinity against Chymotrypsin; method in brief: as §2
[9] = target: T1, Prothrombin; test: Binding affinity against thrombin; method in brief: as §1
[10] = target: T1, Prothrombin; test: Binding affinity against alpha thrombin; method in brief: as §1
[11] = target: Plasminogen (Homo sapiens, UniProt P00747); test: Binding affinity against plasmin; method in brief: as §3
[12] = target: T1, Prothrombin; test: Concentration of inhibitor required to produce a 2-fold prolongation in Thrombin time (TT)
Method in brief: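 Pooled citrated normal human plasma was incubated with inhibitor for 1 min at 37 °C; the inhibitor was serially diluted in buffer from a DMSO stock. Human α-thrombin was then added from a 5 units/mL solution in 50 mM sodium phosphate, 0.1% PEG, pH 7.4. Clotting was timed on a coagulometer, and the concentration that doubled the thrombin time was determined in duplicate.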

[13] = target: T3, Cathepsin G (Homo sapiens, UniProt P08311); test: Binding affinity against cathepsin G
T3 sequence (P08311 whole entry): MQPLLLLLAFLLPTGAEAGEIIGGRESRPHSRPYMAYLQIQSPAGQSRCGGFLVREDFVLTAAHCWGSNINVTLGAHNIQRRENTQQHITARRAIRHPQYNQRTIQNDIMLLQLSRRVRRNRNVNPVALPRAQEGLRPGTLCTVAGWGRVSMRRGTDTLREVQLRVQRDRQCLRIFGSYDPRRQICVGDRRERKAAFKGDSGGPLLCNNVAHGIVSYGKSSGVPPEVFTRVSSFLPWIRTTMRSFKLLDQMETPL

Plasminogen, sequence (P00747 97-580 limits assumed): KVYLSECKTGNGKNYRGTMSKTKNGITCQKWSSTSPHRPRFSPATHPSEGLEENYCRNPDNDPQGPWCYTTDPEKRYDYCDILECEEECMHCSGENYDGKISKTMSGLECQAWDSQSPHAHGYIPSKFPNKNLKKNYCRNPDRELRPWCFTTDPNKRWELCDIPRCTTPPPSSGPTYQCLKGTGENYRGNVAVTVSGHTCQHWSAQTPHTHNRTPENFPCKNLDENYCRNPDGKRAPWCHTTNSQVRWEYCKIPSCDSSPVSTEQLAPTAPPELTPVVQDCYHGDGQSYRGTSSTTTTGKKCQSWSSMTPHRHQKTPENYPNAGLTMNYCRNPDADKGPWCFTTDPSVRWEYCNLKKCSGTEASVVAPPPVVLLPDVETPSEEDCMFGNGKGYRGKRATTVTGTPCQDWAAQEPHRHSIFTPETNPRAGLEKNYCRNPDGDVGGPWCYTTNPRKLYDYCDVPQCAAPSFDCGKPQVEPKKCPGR
Plasminogen, sequence (P00747 581-810 limits assumed): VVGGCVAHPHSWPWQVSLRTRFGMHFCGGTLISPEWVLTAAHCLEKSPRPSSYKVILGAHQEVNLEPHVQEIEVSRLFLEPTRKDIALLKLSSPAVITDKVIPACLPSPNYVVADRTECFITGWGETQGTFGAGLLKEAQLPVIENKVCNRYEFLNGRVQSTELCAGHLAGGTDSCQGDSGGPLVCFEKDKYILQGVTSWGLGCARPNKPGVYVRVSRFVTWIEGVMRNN
Plasma kallikrein (Homo sapiens), sequence (P03952 whole entry, looked up): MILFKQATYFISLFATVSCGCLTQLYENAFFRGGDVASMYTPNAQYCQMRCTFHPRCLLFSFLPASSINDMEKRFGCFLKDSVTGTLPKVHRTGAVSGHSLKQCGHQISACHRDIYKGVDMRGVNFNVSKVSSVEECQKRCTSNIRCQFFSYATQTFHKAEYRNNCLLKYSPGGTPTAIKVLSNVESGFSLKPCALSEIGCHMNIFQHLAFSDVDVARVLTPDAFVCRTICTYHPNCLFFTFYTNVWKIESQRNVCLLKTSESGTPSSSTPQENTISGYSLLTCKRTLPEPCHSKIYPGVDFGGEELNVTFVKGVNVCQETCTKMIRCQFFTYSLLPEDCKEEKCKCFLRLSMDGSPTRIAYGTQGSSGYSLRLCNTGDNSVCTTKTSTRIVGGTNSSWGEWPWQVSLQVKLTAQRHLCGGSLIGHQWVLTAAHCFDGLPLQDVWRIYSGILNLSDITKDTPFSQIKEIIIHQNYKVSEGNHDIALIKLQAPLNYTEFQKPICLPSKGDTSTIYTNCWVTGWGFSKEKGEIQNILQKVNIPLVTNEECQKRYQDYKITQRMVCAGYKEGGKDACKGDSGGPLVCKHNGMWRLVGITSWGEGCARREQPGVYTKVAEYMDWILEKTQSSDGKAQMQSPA
Coagulation factor X, sequence (P00742 41-179 limits assumed): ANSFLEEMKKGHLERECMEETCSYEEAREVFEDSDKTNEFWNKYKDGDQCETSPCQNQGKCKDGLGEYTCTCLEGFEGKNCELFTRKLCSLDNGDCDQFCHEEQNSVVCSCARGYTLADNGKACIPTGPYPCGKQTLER
Coagulation factor X, sequence (P00742 235-488 limits assumed): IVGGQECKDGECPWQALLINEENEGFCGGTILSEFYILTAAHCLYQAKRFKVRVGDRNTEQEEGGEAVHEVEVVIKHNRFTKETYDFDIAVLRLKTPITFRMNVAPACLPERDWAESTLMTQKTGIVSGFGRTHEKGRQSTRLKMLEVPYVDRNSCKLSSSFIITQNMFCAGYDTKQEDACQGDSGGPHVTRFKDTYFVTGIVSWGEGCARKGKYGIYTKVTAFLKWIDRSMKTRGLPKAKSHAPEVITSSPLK

Compound	pKi [1]	pKi [2]	pKi [3]	pKi [4]	APTT [5] [µM]	pKi [6]	pKi [7]	pKi [8]	pKi [9]	pKi [10]	pKi [11]	TT [12] [µM]	pKi [13]
CCCCCC(NC(=O)[C@@H]1CCCN1C(=O)[C@H](Cc1ccccc1)NC(=O)OCc1ccccc1)B1O[C@@H]2CC3CC(C3(C)C)[C@]2(C)O1 (stereo in doubt; 3) [listing 1 of 2 here]	7.72	3.92	6.49	6.24	2.3	4.64	5.80	6.94	7.72	7.72	5.54		
CCCCCC(NC(=O)[C@@H]1CCCN1C(=O)[C@H](Cc1ccccc1)NC(=O)OCc1ccccc1)B1O[C@@H]2CC3CC(C3(C)C)[C@]2(C)O1 (stereo in doubt; 3) [listing 2 of 2 here]												0.54	
CC1(C)C2CC1[C@]1(C)OB(C(Cc3ccccc3)NC(=O)[C@@H]3CCCN3C(=O)[C@H](Cc3ccccc3)NC(=O)OCc3ccccc3)O[C@@H]1C2 (some centres undefined)	7.96	< 5.37	6.82	5.92	2.5	< 5.37	< 5.37	7.96	7.74	7.74	5.35	0.53	
COCCC[C@@H](NC(=O)[C@@H]1CCCN1C(=O)[C@@H](Cc1ccccc1)NC(=O)OCc1ccccc1)B1O[C@@H]2CC3CC(C3(C)C)[C@]2(C)O1 (stereo in doubt; 11)									6.92				
CC1(C)C2CC1[C@]1(C)OB(C(CCCBr)NC(=O)[C@@H]3CCCN3C(=O)[C@H](Cc3ccccc3)NC(=O)OCc3ccccc3)O[C@@H]1C2 (stereo in doubt; 13)									4.82				
CCC(C)(C)C(NC(=O)[C@@H]1CCCN1C(=O)[C@H](Cc1ccc2ccccc2c1)NC(=O)OCc1ccccc1)B1O[C@@H]2CC3CC(C3(C)C)[C@]2(C)O1 (some centres undefined)	6.85	3.43	5.62	4.64	110	3.85	4.49	5.84		7.09	4.89	16	
COCCC[C@@H](NC(=O)[C@@H]1CCCN1C(=O)[C@@H](Cc1ccccc1)NC(=O)OCc1ccccc1)B1O[C@@H]2CC3CC(C3(C)C)[C@]2(C)O1 (stereo in doubt; 9b)									8.15				
CCCCCC(NC(=O)[C@@H]1CCCN1C(=O)[C@H](Cc1ccccc1)NC(=O)OCc1ccccc1)B1O[C@@H]2CC3CC(C3(C)C)[C@]2(C)O1 (stereo in doubt; 2)									7.59				
CCCCCC(NC(=O)[C@@H]1CCCN1C(=O)[C@H](Cc1ccccc1)NC(=O)OCc1ccccc1)B1O[C@@H]2CC3CC(C3(C)C)[C@]2(C)O1 (stereo in doubt; 21)									7.00				
CCC(NC(=O)[C@@H]1CCCN1C(=O)[C@H](Cc1ccccc1)NC(=O)OCc1ccccc1)B1O[C@@H]2CC3CC(C3(C)C)[C@]2(C)O1 (some centres undefined)									6.00				
CCCCCC(NC(=O)[C@@H]1CCCN1C(=O)[C@@H](NC(=O)OCc1ccccc1)C(c1ccccc1)c1ccccc1)B1O[C@@H]2CC3CC(C3(C)C)[C@]2(C)O1 (some centres undefined)	7.57	3.80	6.35	4.89		3.27	4.28	5.92	7.38	7.38	4.62		4.84
COCCC(NC(=O)[C@@H]1CCCN1C(=O)[C@H](Cc1ccccc1)NC(=O)OCc1ccccc1)B1O[C@@H]2CC3CC(C3(C)C)[C@]2(C)O1 (some centres undefined)									7.68				
COCCC[C@@H](NC(=O)[C@@H]1CCCN1C(=O)[C@@H](Cc1ccccc1)NC(=O)OCc1ccccc1)B1O[C@@H]2CC3CC(C3(C)C)[C@]2(C)O1 (stereo in doubt; 9a)	7.55	5.21	6.17	5.51	3.4	4.09	5.68	5.92	8.15	8.15	5.11		
